Active and inactive are the calls of the source. The calls are words filed in the database; no cut-off is given here.
Columns and labels:
[1] = biological target: Heat shock protein beta-1 (Homo sapiens) (UniProt P04792); experiment: Inhibition of heat shock protein 27 in human LNCaP cells assessed as decrease in AR protein level at 20 uM after 48 hrs by Western blot method; format: cell-based
Method in brief: (§1)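 LNCaP cells treated with DMSO or compound for 48 h. Whole-cell extracts probed by Western blot with specific antibodies against AR and β-actin. Three independent experiments.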

[2] = biological target: Heat shock protein beta-1 (Homo sapiens) (UniProt P04792); experiment: Inhibition of heat shock protein 27 in human LNCaP cells assessed as decrease in AR protein level at 200 uM after 48 hrs by Western blot method; format: cell-based; method in brief: as §1
Homo sapiens = organism: Homo sapiens; experiment: Inhibition of alpha crystallin (unknown origin) assessed as increase in DTT induced insulin aggregation at 10 uM pretreated for 5 mins followed by DTT addition measured after 45 mins
Method in brief: (§2)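 Insulin 1 mg/ml stock and alpha-crystallin 5 mg/ml stock mixed in PBS containing compound. Incubated 5 min at 37 °C, then aggregation started with 1 M DTT stock. A400 followed for 45 min at 37 °C. Controls were insulin with or without alpha-crystallin in 0.1% DMSO. Triplicate wells; three independent experiments.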

[3] = biological target: Heat shock protein beta-1 (Homo sapiens) (UniProt P04792); experiment: Inhibition of heat shock protein 27 in human LNCaP cells assessed as decrease in AR protein level after 48 hrs by Western blot method; format: cell-based; method in brief: as §1
LNCaP = experiment: Growth inhibition of human LNCAP cells after 72 hrs by MTT assay; format: functional, cell-based
Method in brief: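 LNCaP cells treated with DMSO or a range of compound concentrations, four replicates each, for 72 h. Viability read by MTT assay.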

[4] = biological target: Heat shock protein beta-1 (Homo sapiens) (UniProt P04792); experiment: Inhibition of heat shock protein 27 in human LNCaP cells assessed as decrease in AR protein level at 5 uM after 48 hrs by Western blot method; format: cell-based; method in brief: as §1
[5] = Effect on DTT interaction with insulin at <= 10 uM measured after 45 mins; method in brief: as §2

Sequence of Heat shock protein beta-1 (Homo sapiens) (P04792 whole entry): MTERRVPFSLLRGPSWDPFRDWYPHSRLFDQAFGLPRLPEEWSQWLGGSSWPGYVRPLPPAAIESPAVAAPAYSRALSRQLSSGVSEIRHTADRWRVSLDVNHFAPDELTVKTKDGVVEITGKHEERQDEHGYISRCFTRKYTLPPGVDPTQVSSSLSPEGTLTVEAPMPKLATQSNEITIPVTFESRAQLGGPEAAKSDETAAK

Row | AR protein decrease (active/not active) [1] | inhibition [2] | Compound | also measured
1 | Active | – | C=C1CC[C@@H]2C(C)(C)CCC[C@@]2(C)[C@@H]1CC/C(C)=C/C(=O)Nc1ccc(C)cc1 | –
2 | Active | – | C=C1CC[C@@H]2C(C)(C)CCC[C@@]2(C)[C@@H]1CC/C(C)=C/C(=O)Nc1ccc(C#N)cc1 | inhibition (Homo sapiens): Active; inhibition [3]: Dose-dependent effect; IC50 (LNCaP): 9.81 µM
3 | Active | – | C=C1CC[C@@H]2C(C)(C)CCC[C@@]2(C)[C@@H]1CC/C(C)=C/C(=O)Nc1ccc(OC)cc1 | inhibition (Homo sapiens): Active; inhibition [3]: Dose-dependent effect; IC50 (LNCaP): 1.73 µM; inhibition [4]: Active; Activity [5]: inactive
4 | Active | – | C=C1CC[C@@H]2C(C)(C)CCC[C@@]2(C)[C@@H]1CC/C(C)=C/C(=O)Nc1cccc(Br)c1 | –
5 | Active | – | C=C1CC[C@@H]2C(C)(C)CCC[C@@]2(C)[C@@H]1CC/C(C)=C/C(=O)Nc1ccc(I)cc1 | –

The next lines start with the compound.

Row | Compound | AR protein decrease (active/not active) [1] | inhibition [2] | also measured
6 | C=C1CC[C@@H]2C(C)(C)CCC[C@@]2(C)[C@@H]1CC/C(C)=C/C(=O)NCCc1ccccc1 | Active | – | –
7 | C[C@@H]1CC[C@@]2(C)C(C(=O)O)=CCC[C@@H]2[C@@]1(C)CCc1ccoc1 | – | Active | –
8 | C=C1CC[C@@H]2C(C)(C)C(OC(C)=O)CC[C@@]2(C)[C@@H]1CC/C(C)=C/C(=O)O (stereo partly drawn) | – | Active | –
9 | C=C1CC[C@@H]2C(C)(C)CCC[C@@]2(C)[C@@H]1CC/C(C)=C/C(=O)O | inactive | Active | –

From ChEMBL document CHEMBL4024729, “Copalic acid analogs down-regulate androgen receptor and inhibit small chaperone protein” (Bioorg Med Chem Lett, 2017)
